# Results taken from ChEMBL document CHEMBL5303300, “EUbOPEN Chemogenomics Library - Multiplex” (2023).
# Where “and” joins values, the source holds several entries; their conditions need not be identical. Equal values may be shown once.
# Columns and labels:
# Format in all cases: toxicity, cell-based
# HEK-293T = test: Multiplex assay against HEK293T; conditions: human, number of replicates 2
# Procedure, shortened: (§1)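 Four dyes were applied at seeding to live cells: Hoechst33342, BioTracker Green Microtubule Cytoskeleton Dye, MitoTracker Red and Annexin V Alexa Fluor 680. Imaging after compound addition used a CQ1 microscope at 37°C and 5% CO2. CellPathfinder machine-learning gating then sorted cells into Hoechst high-intensity objects or normal cells, normal cells into healthy, pyknosed or fragmented nuclei, and pyknosed cells into mitotic or apoptotic, with tubulin, mitochondrial-mass and membrane-permeability phenotypes given as per cents of healthy-nucleus cells.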
# U2OS = test: Multiplex assay against U2OS; conditions: human, number of replicates 2; procedure, shortened: as §1
# Fibroblast = test: Multiplex assay against human fibroblast; conditions: number of replicates 2; procedure, shortened: as §1
# [1] = 12 h, 1 µM, compound concentration 1 uM
# [2] = 12 h, 10 µM, compound concentration 10 uM
# [3] = 24 h, 1 µM, compound concentration 1 uM
# [4] = 24 h, 10 µM, compound concentration 10 uM
# [5] = 48 h, 1 µM, compound concentration 1 uM
# [6] = 48 h, 10 µM, compound concentration 10 uM
compound,measurement,setting,value
CS(=O)(=O)c1ccc(C(=O)Nc2cccc(COc3ccc(Br)cc3CN3CC[C@@H](O)C3)c2)c(Cl)c1.O=CO,Population Apoptotic (%),HEK-293T; [1],57% and 47%
same,Population Healthy Nuclei (%),HEK-293T; [1],78% and 79%
same,Population Mitotic Cells (%),HEK-293T; [1],42% and 52%
same,Total Cell Count,HEK-293T; [1],501 and 560
same,Population Apoptotic (%),HEK-293T; [2],44% and 57%
same,Population Healthy Nuclei (%),HEK-293T; [2],87% and 85%
same,Population Mitotic Cells (%),HEK-293T; [2],55% and 42%
same,Total Cell Count,HEK-293T; [2],619 and 489
same,Population Apoptotic (%),HEK-293T; [3],54% and 48%
same,Population Healthy Nuclei (%),HEK-293T; [3],84% and 83%
same,Population Mitotic Cells (%),HEK-293T; [3],45% and 51%
same,Total Cell Count,HEK-293T; [3],735 and 812
same,Population Apoptotic (%),HEK-293T; [4],50% and 66%
same,Population Healthy Nuclei (%),HEK-293T; [4],85% and 84%
same,Population Mitotic Cells (%),HEK-293T; [4],50% and 33%
same,Total Cell Count,HEK-293T; [4],658 and 521
same,Population Apoptotic (%),HEK-293T; [5],30% and 25%
same,Population Healthy Nuclei (%),HEK-293T; [5],85%
same,Population Mitotic Cells (%),HEK-293T; [5],69% and 75%
same,Total Cell Count,HEK-293T; [5],1702 and 1674
same,Population Apoptotic (%),HEK-293T; [6],40% and 59%
same,Population Healthy Nuclei (%),HEK-293T; [6],85%
same,Population Mitotic Cells (%),HEK-293T; [6],60% and 40%
same,Total Cell Count,HEK-293T; [6],998 and 697
same,Population Apoptotic (%),U2OS; [1],60% and 71%
same,Population Healthy Nuclei (%),U2OS; [1],80%
same,Population Hoechst High Intensity Objects (%),U2OS; [1],0%
same,Population Mitotic Cells (%),U2OS; [1],40% and 28%
same,Population Normal (%),U2OS; [1],100%
same,Population Pyknosed Nuclei (%),U2OS; [1],9%
same,Population Apoptotic (%),U2OS; [2],55% and 54%
same,Population Healthy Nuclei (%),U2OS; [2],65% and 80%
same,Population Hoechst High Intensity Objects (%),U2OS; [2],0%
same,Population Mitotic Cells (%),U2OS; [2],44% and 45%
same,Population Normal (%),U2OS; [2],100%
same,Population Pyknosed Nuclei (%),U2OS; [2],20% and 15%
same,Population Apoptotic (%),U2OS; [3],54% and 59%
same,Population Healthy Nuclei (%),U2OS; [3],59% and 86%
same,Population Hoechst High Intensity Objects (%),U2OS; [3],0%
same,Population Mitotic Cells (%),U2OS; [3],45% and 40%
same,Population Normal (%),U2OS; [3],100%
same,Population Apoptotic (%),U2OS; [4],60% and 72%
same,Population Healthy Nuclei (%),U2OS; [4],59% and 65%
same,Population Hoechst High Intensity Objects (%),U2OS; [4],0%
same,Population Mitotic Cells (%),U2OS; [4],40% and 27%
same,Population Normal (%),U2OS; [4],100%
same,Population Pyknosed Nuclei (%),U2OS; [4],31%
same,Population Apoptotic (%),U2OS; [5],60% and 87%
same,Population Healthy Nuclei (%),U2OS; [5],64% and 82%
same,Population Hoechst High Intensity Objects (%),U2OS; [5],0%
same,Population Normal (%),U2OS; [5],100%
same,Population Pyknosed Nuclei (%),U2OS; [5],15%
same,Population Apoptotic (%),U2OS; [6],76% and 88%
same,Population Healthy Nuclei (%),U2OS; [6],47% and 57%
same,Population Hoechst High Intensity Objects (%),U2OS; [6],0% and 1%
same,Population Mitotic Cells (%),U2OS; [6],23% and 11%
same,Population Normal (%),U2OS; [6],100%
same,Population Pyknosed Nuclei (%),U2OS; [6],33%
same,Population Apoptotic (%),Fibroblast; [1],41% and 38%
same,Population Fragmented Nuclei (%),Fibroblast; [1],8%
same,Population Healthy Nuclei (%),Fibroblast; [1],61% and 73%
same,Population Hoechst High Intensity Objects (%),Fibroblast; [1],0%
same,Population Mitotic Cells (%),Fibroblast; [1],58% and 61%
same,Population Normal (%),Fibroblast; [1],100%
same,Population Pyknosed Nuclei (%),Fibroblast; [1],18%
same,Total Cell Count,Fibroblast; [1],146 and 167
same,Population Apoptotic (%),Fibroblast; [2],50% and 40%
same,Population Fragmented Nuclei (%),Fibroblast; [2],18% and 16%
same,Population Healthy Nuclei (%),Fibroblast; [2],55% and 61%
same,Population Hoechst High Intensity Objects (%),Fibroblast; [2],0%
same,Population Mitotic Cells (%),Fibroblast; [2],49% and 59%
same,Population Normal (%),Fibroblast; [2],100%
same,Population Pyknosed Nuclei (%),Fibroblast; [2],25% and 22%
same,Total Cell Count,Fibroblast; [2],224 and 280
same,Population Apoptotic (%),Fibroblast; [3],60% and 46%
same,Population Fragmented Nuclei (%),Fibroblast; [3],14% and 15%
same,Population Healthy Nuclei (%),Fibroblast; [3],63% and 67%
same,Population Hoechst High Intensity Objects (%),Fibroblast; [3],0%
same,Population Mitotic Cells (%),Fibroblast; [3],40% and 53%
same,Population Normal (%),Fibroblast; [3],100%
same,Population Pyknosed Nuclei (%),Fibroblast; [3],22% and 17%
same,Total Cell Count,Fibroblast; [3],156 and 186
same,Population Apoptotic (%),Fibroblast; [4],72% and 79%
same,Population Fragmented Nuclei (%),Fibroblast; [4],28% and 23%
same,Population Healthy Nuclei (%),Fibroblast; [4],52% and 63%
same,Population Hoechst High Intensity Objects (%),Fibroblast; [4],1% and 0%
same,Population Mitotic Cells (%),Fibroblast; [4],27% and 20%
same,Population Pyknosed Nuclei (%),Fibroblast; [4],18% and 13%
same,Total Cell Count,Fibroblast; [4],262 and 331
same,Population Apoptotic (%),Fibroblast; [5],71% and 57%
same,Population Fragmented Nuclei (%),Fibroblast; [5],18% and 16%
same,Population Healthy Nuclei (%),Fibroblast; [5],62% and 67%
same,Population Hoechst High Intensity Objects (%),Fibroblast; [5],0%
same,Population Mitotic Cells (%),Fibroblast; [5],28% and 42%
same,Population Normal (%),Fibroblast; [5],100%
same,Population Pyknosed Nuclei (%),Fibroblast; [5],18% and 15%
same,Total Cell Count,Fibroblast; [5],154 and 164
same,Population Apoptotic (%),Fibroblast; [6],84% and 82%
same,Population Fragmented Nuclei (%),Fibroblast; [6],32% and 30%
same,Population Healthy Nuclei (%),Fibroblast; [6],56% and 58%
same,Population Hoechst High Intensity Objects (%),Fibroblast; [6],1% and 0%
same,Population Mitotic Cells (%),Fibroblast; [6],15% and 17%
same,Population Normal (%),Fibroblast; [6],100%
same,Population Pyknosed Nuclei (%),Fibroblast; [6],10%
same,Total Cell Count,Fibroblast; [6],300 and 395
